≈ marks a conversion by molar mass, not a printed value. Calls of active or inactive are those of the source. The rule behind the calls is not given here. Where only a bound is given, the exact number is not on record here.

Data set [1] has as its target T1, Nuclear factor erythroid 2-related factor 2 (Homo sapiens) (UniProt Q16236).
T1 sequence (whole entry): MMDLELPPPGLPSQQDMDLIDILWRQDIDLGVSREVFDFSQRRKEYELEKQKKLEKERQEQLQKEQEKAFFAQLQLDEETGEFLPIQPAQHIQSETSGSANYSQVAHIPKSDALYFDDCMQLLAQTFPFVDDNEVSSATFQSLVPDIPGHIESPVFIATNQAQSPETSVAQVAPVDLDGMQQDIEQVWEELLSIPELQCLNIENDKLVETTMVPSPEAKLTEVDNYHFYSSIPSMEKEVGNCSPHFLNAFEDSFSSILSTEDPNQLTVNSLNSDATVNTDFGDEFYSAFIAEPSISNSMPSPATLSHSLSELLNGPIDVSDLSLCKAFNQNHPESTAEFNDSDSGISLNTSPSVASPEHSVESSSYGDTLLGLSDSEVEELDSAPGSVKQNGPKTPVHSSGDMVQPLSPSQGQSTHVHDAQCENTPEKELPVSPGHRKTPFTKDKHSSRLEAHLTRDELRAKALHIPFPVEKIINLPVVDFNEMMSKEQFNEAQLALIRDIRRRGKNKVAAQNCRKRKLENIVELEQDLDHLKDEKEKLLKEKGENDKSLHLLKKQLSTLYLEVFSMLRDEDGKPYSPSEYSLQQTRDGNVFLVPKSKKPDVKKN
Put plainly: Activation of Nrf2 in human HepG2-ARE-C8 cells assessed as induction of ARE-mediated luciferase activity at 1 uM after 24 hrs by luciferase reporter gene assay relative to control. The data set is classed as cell-based. The procedure, abridged:
(§1)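 HepG2-ARE-C8 cells stably carrying ARE-luciferase, grown in DMEM with 10% FBS at 37 °C and 5% CO2. Seeded at 5 × 10^4 cells/well, left overnight, then given compound diluted from a 10 mM DMSO stock for 24 h. Cells lysed and luciferase read as RLU. Inductivity = (RLUtest − RLUblank)/(RLUcontrol − RLUblank), with DMSO as control. Mean ± SEM of three experiments.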
For orientation: A reporter such as luciferase makes a cellular process visible.

For data set [2], the system named is Mus musculus. Put plainly: Hepatoprotective activity against APAP-induced liver injury in C57BL/6 mouse assessed as increase in GSH levels administered ip for 7 consecutive days followed by APAP challenge 1 hr post last compound dose and measured after 24 hrs. The class given is functional, organism-based. The procedure, abridged: (§2)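 Female C57BL/6 mice (20–25 g, n = 10/group) received 10, 50 or 100 mg/kg/day ip in saline for 7 days. One hour after the last dose they received APAP 300 mg/kg in saline. Killed 24 h later. Serum ALT/AST by kit. Liver homogenates (pH 7.0 phosphate) used for GSH (A420, μmol/g protein), GST (A412, U/mg protein) and SOD. Liver also analyzed by western blot (β-actin normalized), qRT-PCR (GAPDH normalized) and H&E.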

Data set [3] relates to Mus musculus. Put plainly: Hepatoprotective activity against APAP-induced liver injury in C57BL/6 mouse assessed as reduction in serum AST levels administered ip for 7 consecutive days followed by APAP challenge 1 hr post last compound dose and measured after 24 hrs. The class given is functional, organism-based. The procedure, abridged: as §2
The subject of data set [4] is Mus musculus. Put plainly: In vivo activation of Nrf2 in APAP-induced liver injury in C57BL/6 mouse assessed as increase in Nrf2 protein expression level at 10 to 100 mg/kg, ip administered for 7 consecutive days followed by APAP challenge 1 hr post last compound dose and measured after 24 hrs by Western blot analysis. The class given is functional, organism-based. The method, boiled down:
as §2
On the technique in general: In western blotting, separated proteins are transferred to a membrane and probed.

The target of data set [5] is T1, Nuclear factor erythroid 2-related factor 2 (Homo sapiens). The experiment in a line: Activation of Nrf2 in human LO2 cells assessed as increase in NQO1 mRNA expression level by qRT-PCR analysis. The class given is cell-based. The procedure, abridged:
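LO2 cells in DMEM with 10% FBS were exposed to 0, 2.5, 5, 10, 20 or 40 μM compound for 12 h. Transcripts measured by qRT-PCR: 40 cycles of 95 °C for 5 s and 60 °C for 30 s. Normalized to GAPDH and expressed as fold over the untreated control. Mean ± SD, n = 3.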
A general note: In qPCR the cycle at which signal appears reflects the starting amount.

Data set [6] relates to L02. Put plainly: Hepatoprotective activity against APAP-induced cell injury in human LO2 cells cotreated with Nrf2 siRNA assessed as cell viability at 20 uM pretreated for 24 hrs followed by APAP treatment measured after 24 hrs by MTT assay. The data set is classed as functional. The following applies: read-out: Activity. The method, boiled down:
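LO2 cells plated for 12 h and pretreated for 24 h with 5, 10 or 20 μM compound. One arm was first transfected with 50 nM Nrf2 siRNA before receiving 20 μM compound. Medium then replaced with medium containing 8 mM APAP for 24 h. Viability by MTT at A570. Mean ± SD of three experiments.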

The target in data set [7] is T1, Nuclear factor erythroid 2-related factor 2 (Homo sapiens). The experiment in a line: Activation of Nrf2 in human LO2 cells cotreated with Nrf2 siRNA assessed as increase in HO-1 mRNA expression level at 20 uM by qRT-PCR analysis. The class given is cell-based. The procedure, abridged:
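LO2 cells plated at 7 × 10^5 per 60 mm dish and transfected with 50 nM Nrf2 siRNA (scrambled siRNA as control). After 24 h, fresh medium was added and cells grown a further 48 h. Then 20 μM compound for 12 h. Nrf2, NQO1, GCLM and HO-1 mRNA measured by qRT-PCR, normalized to GAPDH, as fold over control.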

Data set [8] shares this target. Put plainly: Activation of Nrf2 in human HepG2-ARE-C8 cells assessed as induction of ARE-mediated luciferase activity at 20 uM after 24 hrs by luciferase reporter gene assay relative to control. The class given is cell-based. The procedure, abridged: as §1
The nature of data set [9]: Intrinsic aqueous solubility of the compound by potentiometric titration method. The data set is classed as physicochemical. The method, boiled down:
(§3)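 Intrinsic aqueous solubility and logD at pH 7.4 determined by Avdeef-Bucher potentiometric titration on a pION Gemini Profiler.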

Data set [10] concerns L02. The experiment in a line: Cytotoxicity against human LO2 cells up to 160 uM after 24 hrs by MTT assay. The class given is cell-based. The note with it: l02, 24 h. The method, boiled down: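 LO2 cells plated for 12 h, then treated for 24 h with 0, 0.2, 2, 20, 40, 80 or 160 μM compound diluted in medium from a DMSO stock. MTT (5 mg/mL stock) added for 4 h, formazan dissolved in DMSO, A570 read. Viability computed from OD relative to DMSO control and blank. Mean ± SD of three experiments.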

Data set [11] concerns Mus musculus. The experiment in a line: Hepatoprotective activity against APAP-induced liver injury in C57BL/6 mouse assessed as increase in GST levels administered ip for 7 consecutive days followed by APAP challenge 1 hr post last compound dose and measured after 24 hrs. The class given is functional, organism-based. The procedure, abridged: as §2
Data set [12] has as its system Mus musculus. Put plainly: In vivo activation of Nrf2 in APAP-induced liver injury in C57BL/6 mouse assessed as increase in Nrf2 mRNA expression level administered ip for 7 consecutive days followed by APAP challenge 1 hr post last compound dose and measured after 24 hrs by qRT-PCR analysis. The data set is classed as functional, organism-based. The method, boiled down: as §2

Data set [13] concerns Mus musculus. The experiment in a line: In vivo activation of Nrf2 in APAP-induced liver injury in C57BL/6 mouse assessed as increase in HO-1 mRNA expression level administered ip for 7 consecutive days followed by APAP challenge 1 hr post last compound dose and measured after 24 hrs by qRT-PCR analysis. The class given is functional, organism-based. The method, boiled down: as §2

A short description of data set [14]: Lipophilicity, log D of the compound at pH 7.4 by potentiometric titration method. The following applies: buffer. The class given is physicochemical. The method, boiled down: as §3
The test system of data set [15] is Mus musculus. The experiment in a line: In vivo activation of Nrf2 in APAP-induced liver injury in C57BL/6 mouse assessed as increase in NQO1 protein expression level at 10 to 100 mg/kg, ip administered for 7 consecutive days followed by APAP challenge 1 hr post last compound dose and measured after 24 hrs by Western blot analysis. The data set is classed as functional, organism-based. The procedure, abridged:
as §2

Take `Cc1ccc(-c2noc(-c3ccc(F)c(F)c3)n2)cn1`: the Activity is 16.1 in [1]; “Dose-dependent effect” in the data set with Mus musculus [2]; “Dose-dependent effect” in the data set on Mus musculus [3]; “Dose-dependent effect” in data set [5]; 24.7 in data set [8]; “<= 7%” in the data set with L02 [10]. Besides, the Activity result in the data set on Mus musculus [11], in the data set on Mus musculus [12] and in the data set on Mus musculus [13] was “Dose-dependent effect” throughout. Further, the result (with Mus musculus [4]; in data set [7]; with Mus musculus [15]) was Active. Besides, the viability at 20 µM with L02 [6] turned out to be 50%. Moreover, in data set [9], the solubility (usually how much of the substance goes into solution per volume) came to 250 µM (≈ 68.3 µg/mL). In addition, the logD – broadly, the decadic logarithm of the distribution of all forms, ionised or not, between an organic phase and buffer at a given pH – in data set [14] came to 3.07.

(Values after ChEMBL document CHEMBL4265908, “Structure-activity and structure-property relationships of novel Nrf2 activators with a 1,2,4-oxadiazole core and their therapeutic effects on acetaminophen (APAP)-induced acute liver injury” (Eur J Med Chem, 2018).)
